Source: PubChem BioAssay
Exocytosis inh: lytic granule exocytosis inhibition; 360,000 tested, 0.66% active; TALL-104 LAMP-1 surface exposure, flow cytometry; cells stimulated with thapsigargin and PMA; AID 651702; inhibition, % at 10 µM;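 active = inhibition above about 55%, limit read from the data; inconclusive = no clear call, values can overlap the other calls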
MC4R ag barr: agonists of human melanocortin 4 receptor (MC4R) beta-arrestin; P32245; U2OS MC4R beta-arrestin complementation, luminescence; percent of melanotan II response, DMSO zero; activation, % at 8.9 µM; 360,000 tested, 0.98% active;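 active = activation above a per-plate cutoff, the mean activation of sample wells on that plate plus 3 SD, cut at about 8% in these data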
Target sequence (P32245 whole entry, looked up): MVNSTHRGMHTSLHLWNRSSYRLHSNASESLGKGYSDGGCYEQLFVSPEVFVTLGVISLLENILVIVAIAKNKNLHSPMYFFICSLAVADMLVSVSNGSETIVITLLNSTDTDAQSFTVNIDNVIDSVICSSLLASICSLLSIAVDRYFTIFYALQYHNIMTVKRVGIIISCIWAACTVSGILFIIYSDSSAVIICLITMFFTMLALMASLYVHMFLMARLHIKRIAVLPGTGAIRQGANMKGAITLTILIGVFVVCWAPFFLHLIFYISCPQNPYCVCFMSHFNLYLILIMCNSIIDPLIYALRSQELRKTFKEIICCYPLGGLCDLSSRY
MC4R antagonist: antagonists of human melanocortin 4 receptor (MC4R); MC4R-expressing cells, MTII-stimulated cAMP, LANCE TR-FRET; P32245; 360,000 tested, 0.48% active; inhibition, % at 6.5 µM; AID 540295;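 active = inhibition above its plate's cutoff, the mean of tested wells on that plate plus 3 SD, cut at about 29% in these data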
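Assay system: U2OS cells stably expressing human melanocortin 4 receptor (MC4R) / Dosing: 6.5 µM / Timing: compound 30 min, challenge 1 h, detection 1 h / Measured by: Eu-cAMP/anti-cAMP TR-FRET, emission 671 nm / Replicates: singlicate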
NTR1 agonist: NTR1 (human) agonism; activation, % at 20 µM; NTR1-U2OS beta-arrestin-GFP spot imaging, agonist mode; P30989; 330,000 tested, 0.17% active;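 active = activation at or above 40% of the spot to cytoplasm intensity ratio, with at least 20 cells analyzed; inconclusive = wells under 20 cells, flagged as cytotoxic or low count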
Target sequence (P30989 whole entry, looked up): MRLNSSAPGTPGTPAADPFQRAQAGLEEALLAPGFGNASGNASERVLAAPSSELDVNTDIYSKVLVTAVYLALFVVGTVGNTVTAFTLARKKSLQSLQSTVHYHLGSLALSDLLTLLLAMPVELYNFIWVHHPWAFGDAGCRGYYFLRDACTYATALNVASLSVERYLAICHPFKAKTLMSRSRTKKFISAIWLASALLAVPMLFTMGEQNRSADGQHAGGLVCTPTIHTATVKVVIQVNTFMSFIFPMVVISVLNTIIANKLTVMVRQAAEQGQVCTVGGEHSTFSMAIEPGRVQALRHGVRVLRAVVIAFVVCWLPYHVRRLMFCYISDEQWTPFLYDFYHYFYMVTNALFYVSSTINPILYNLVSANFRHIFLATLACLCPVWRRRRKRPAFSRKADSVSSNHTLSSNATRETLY
A1 inh: inhibitors of the anti-apoptotic protein A1, read as caspase activation | MEF A1-2A-BIM cells, Caspase-Glo 3/7 luminescence, 3 h; percent of clofoctol response, vehicle zero | 330,000 tested, 0.066% active | caspase activation, % (test concentration not listed);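 active = over half of replicate activation scores above 10%, or exactly half above 10 with the replicate mean above 10; inconclusive = replicate mean below 10 yet half the replicates above 10; inactive = over half of replicates below 10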
HGIII-sPLA2 inh: Blocks human group III sPLA2 activity | QFRET BODIPY PC-A2 liposome hydrolysis, fluorescence | inhibition, % at 12.2 µM | 370,000 tested, 0.56% active | AID 743126;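 active = inhibition above mean plus 3 SD of compounds lying within the high and low control bounds, cut at about 19% in these data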
U2OS cAMP counter: U2OS forskolin cAMP inhibition counter-screen; shares compounds with MC4R antagonist; parental U2OS, LANCE TR-FRET; inhibition, % at 6.5 µM; 1,600 tested, 26% active;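 active = mean inhibition over triplicates above the low-control well mean plus 3 SD, set per campaign, cut at about 13% in these data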;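 note: signal is single emission at 671 nm which falls as cellular cAMP rises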
MC4R antag conf: human MC4R cAMP antagonism confirmation | shares compounds with MC4R antagonist | MC4R-expressing cells, MTII-stimulated cAMP, TR-FRET | inhibition, % at 6.5 µM | 1,600 tested, 27% active | AID 602195; in the data active = inhibition above about 29%
Each line names hits and unclear results; the compound was inactive in the other large screens (follow-up assays come after a bar, where shown). The list is not random: actives were taken first. Their share in the collection is about 2.5%.

CCCNC(=S)N1CCN(c2nc(C)nc3sc4c(c23)CCCC4)CC1	none
CCOC(=O)N1CCC(N2CCCC(CO)(Cc3cccc(Cl)c3)C2)CC1 (stereo not given)	MC4R antagonist 34 | U2OS cAMP counter inactive | MC4R antag conf inactive
COc1ccc(C(CC(=O)c2ccc(C)cc2)C(C#N)C#N)cc1OC (stereo not given)	MC4R antagonist 30 | U2OS cAMP counter inactive | MC4R antag conf inactive
COc1ccc(NC(=O)c2cc(-c3ccc(F)cc3OC)n[nH]2)c(OC)c1	MC4R antagonist 30 (no result: NTR1 agonist, A1 inh) | U2OS cAMP counter inactive | MC4R antag conf inactive
COC(=O)c1sc(-c2ccccc2)cc1NC(C)=O	none
COc1ccccc1-n1cc([C@@H]2C[C@H]3CN(c4ccccc4)C(=O)[C@]34CCCN24)cn1	MC4R antagonist 35 | U2OS cAMP counter inactive | MC4R antag conf inactive
Cc1nc2ccc(NC(=O)c3cc(Cl)ccc3F)cc2c(=O)[nH]1	none (no result: Exocytosis inh, MC4R ag barr, MC4R antagonist, NTR1 agonist, A1 inh)
COc1cc(NC(=O)c2ccccc2)ccc1NC(=O)c1cc2ccccc2o1	none
COC(=O)c1cc(C(=O)NCc2ccccc2)c(=O)[nH]c1C	MC4R antagonist 30 | U2OS cAMP counter inactive | MC4R antag conf inactive
COC(=O)C(Cc1c[nH]c2ccccc12)NC(=O)C(C)C (stereo not given)	none
CC(=O)c1cccc(NC(=O)COC(=O)c2ccccc2C)c1	MC4R antagonist 38 | U2OS cAMP counter inactive | MC4R antag conf inactive
COc1ccccc1C(=O)Nc1ccc(NC(=O)C2CCCCC2)nc1	MC4R antagonist 31.3 | U2OS cAMP counter inactive | MC4R antag conf inactive
CCC1(C)Cc2ccccc2-c2[nH]c(=S)[nH]c(=O)c21 (stereo not given)	MC4R antagonist 29.3 | U2OS cAMP counter 19.7 | MC4R antag conf 46.5
COc1ccccc1CNC(=O)c1cccc(-c2ccc(C)c3ccccc23)n1	none (no result: Exocytosis inh, MC4R ag barr, MC4R antagonist)
CC(=O)c1nn(-c2ccccc2)cc1C(=O)c1ccc(Br)cc1	none
COC(=O)c1sc(-c2cccs2)cc1NC(=O)/C=C/C(=O)O	MC4R antagonist 32 | U2OS cAMP counter inactive | MC4R antag conf inactive
O=C(OCc1ccccc1)N1CCC2CC1c1c(Cl)cccc12 (stereo not given)	MC4R antagonist 29.5 (no result: NTR1 agonist, A1 inh) | U2OS cAMP counter inactive | MC4R antag conf inactive
CCc1nnc(NC(=S)Nc2ccccc2)s1	none
Nc1[nH]nc2ncc3cc4ccccc4nc3c12	MC4R antagonist 29 | U2OS cAMP counter inactive | MC4R antag conf inactive
CCC[C@H]1[C@@H](OC(=O)NCc2cccnc2)CC[C@@]23CCCN2C(=O)CCC[C@@H]13	none (no result: Exocytosis inh, MC4R ag barr, MC4R antagonist, NTR1 agonist, A1 inh)
O=C(CCc1ccccc1)n1nc(-c2ccccc2)nc1NCc1ccco1	MC4R antagonist 33 | U2OS cAMP counter inactive | MC4R antag conf inactive
Cc1ccc(-n2nc3c(=S)[nH]nc(C)c3c2C)cc1	MC4R antagonist 146 | U2OS cAMP counter 90 | MC4R antag conf 147
C#CCOCCOCCOCCNc1nc(N2CCN(C(=O)CCCCCCCCCCNC(=O)[C@H]([C@@H](C)CC)n3cc(CCCCN=C(N)N)nn3)CC2)nc(N2CCN(C(=O)CCCCCCCCCCNC(=O)[C@@H]([C@H](C)O)n3cc(C)nn3)CC2)n1	MC4R antagonist 38 (no result: HGIII-sPLA2 inh) | U2OS cAMP counter 19 | MC4R antag conf 55
CCC1(c2ccccc2)NC(=O)N(CC#N)C1=O (stereo not given)	MC4R antagonist 29 | U2OS cAMP counter inactive | MC4R antag conf inactive
CNC(=O)c1ccc(NC(=O)CCNC(=O)Nc2ccccc2)cc1	none (no result: A1 inh)
CC(C)OC(=O)CNc1n[nH]c(=S)[nH]c1=O	MC4R antagonist 41 (no result: NTR1 agonist, A1 inh) | U2OS cAMP counter inactive | MC4R antag conf inactive
COc1ccc(/C=C2\C(=O)N(c3c(Cl)cc(Cl)cc3Cl)N=C2NC(=O)c2cccc([N+](=O)[O-])c2)cc1	MC4R antagonist 32 (no result: NTR1 agonist, HGIII-sPLA2 inh) | U2OS cAMP counter inactive | MC4R antag conf inactive
O=C(Nc1nc(-c2ccccn2)cs1)c1cc(Cl)ccc1[N+](=O)[O-]	MC4R antagonist 29.1 | U2OS cAMP counter 32.2 | MC4R antag conf inactive
CC(C)C[C@@H]1COc2cc(F)ccc2S(=O)(=O)N1	none (no result: Exocytosis inh, MC4R ag barr, MC4R antagonist, NTR1 agonist, A1 inh)
CCOC(=O)[C@]12CCCCC/C=C\1N(CCc1ccc(Cl)cc1)C(=O)[C@H]2CC(=O)N1CCC(c2ccccc2)CC1	none (no result: Exocytosis inh, MC4R ag barr, MC4R antagonist, NTR1 agonist, A1 inh)
CCCCNC(=O)C[C@@H]1C(=O)N2CCCC3=C2[C@@]1(C(=O)OC)CCCC3	none (no result: Exocytosis inh, MC4R ag barr, MC4R antagonist, NTR1 agonist, A1 inh)
CCOCCCNCc1cc(Cl)cc(Cl)c1OCC	MC4R antagonist 31.4 | U2OS cAMP counter inactive | MC4R antag conf inactive
Cc1nc(-c2ccc(F)cc2)c(CC(=O)N(C)CC(=O)Nc2ccc(Cl)c(C(F)(F)F)c2)s1	none (no result: NTR1 agonist, A1 inh)
CCOC(=O)C1=CCN(S(=O)(=O)c2ccc(Br)cc2)C1c1ccc(F)cc1 (stereo not given)	none (no result: Exocytosis inh, MC4R ag barr, MC4R antagonist, NTR1 agonist, A1 inh)
CC(=O)c1cccc(S(=O)(=O)N2CCC(C(=O)OC3CCOC3=O)CC2)c1 (stereo not given)	MC4R antagonist 40.4 | U2OS cAMP counter 19.0 | MC4R antag conf 56.7
CC(C)C[C@H](NC(=O)c1[nH]cnc1C(=O)Nc1ccc(CNC(=O)OC(C)(C)C)cc1)C(=O)OCc1ccccc1	MC4R antagonist 61.4 | U2OS cAMP counter 17.9 | MC4R antag conf 36.5
C[C@@H]1CN([C@H](C)CO)C(=O)CCCn2cc(nn2)CO[C@H]1CN(C)S(=O)(=O)c1cn(C)cn1	none (no result: Exocytosis inh, MC4R ag barr, MC4R antagonist, NTR1 agonist, A1 inh)
CC(c1ccccc1C(O)(c1ccccc1)c1ccccc1)N(C)C (stereo not given)	MC4R antagonist 29 | U2OS cAMP counter inactive | MC4R antag conf inactive
COC(=O)[C@]12C[C@H](CC(=O)NCc3ccccc3)C(=O)N(Cc3cccc4ccccc34)C1=C[C@H](C(C)C)O[C@@H]2C1CC1	none (no result: Exocytosis inh, MC4R ag barr, MC4R antagonist, NTR1 agonist, A1 inh)
O=C(Nc1cccc([N+](=O)[O-])c1)c1ccccc1	none
CN(C)c1cccc(/C=C2\CC3(OC(=O)c4cccc(F)c4)CCCN2C3)c1 (stereo not given)	none (no result: Exocytosis inh, MC4R ag barr, MC4R antagonist, NTR1 agonist, A1 inh)
C=C(C(=O)c1ccccc1)C(C)CC(=O)c1ccccc1 (stereo not given)	MC4R antagonist 33 | U2OS cAMP counter 23 | MC4R antag conf 50
CCCCNC(=O)C[C@@H]1C(=O)N2CCCC3=C2[C@@]1(C(=O)OCC)CCC3	none (no result: Exocytosis inh, MC4R ag barr, MC4R antagonist, NTR1 agonist, A1 inh)
CCN1CCN(CCCNC(=O)c2ccc(/C=C3/Oc4ccccc4N(Cc4cccc(C)c4)C3=O)cc2)CC1	none (no result: HGIII-sPLA2 inh)
